ChEMBL document CHEMBL4689842, “EUbOPEN Chemogenomics Library wave 1” (2021)
Where “and” joins values, the source holds several entries; their conditions need not be identical. Equal entries are not always repeated.

System: HEK-293T
Test: Multiplex assay against HEK293T;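 on Population Tubulin-Different-Phenotype (%): share of the cells with healthy nuclei that show this phenotype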
Type: toxicity, cell-based
Settings: human, 1 µM, compound concentration 1 uM
Summary of the method: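 Live cells were stained at seeding with Hoechst33342, BioTracker Green Microtubule Cytoskeleton Dye, MitoTracker Red and Annexin V Alexa Fluor 680, then imaged on a CQ1 microscope at 37°C and 5% CO2 after compound addition. CellPathfinder machine-learning gating split cells into Hoechst high-intensity objects or normal cells. Normal cells were split into healthy, pyknosed or fragmented nuclei, and pyknosed cells into mitotic or apoptotic. Tubulin, mitochondrial-mass and membrane-permeability phenotypes are per cents of healthy-nucleus cells.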

For `Cn1cc(C2=C(c3cn(C4CCN(Cc5ccccn5)CC4)c4ccccc34)C(=O)NC2=O)c2ccccc21` [ENZASTAURIN], the “Population Apoptotic (%)” value (12 h, replicate 1) was 23% and 42%, the “Population Fragmented Nuclei (%)” value (12 h, replicate 1) was 18% and 16% and the “Population Healthy Nuclei (%)” value (12 h, replicate 1) was 49% and 29%. The “Population Hoechst High Intensity Objects (%)” value (12 h, replicate 1) was 14% and 15%, the “Population Membrane Permeable-Phenotype (%)” value (12 h, replicate 1) was 13% and 12% and the “Population Mitotic Cells (%)” value (12 h, replicate 1) was 76% and 57%. For the same compound, the “Population Normal (%)” value (12 h, replicate 1) was 85% and 84%, the “Population Pyknosed Nuclei (%)” value (12 h, replicate 1) was 31% and 53% and the “Total Cell Count” value (12 h, replicate 1) was 539 and 569. The “Population Apoptotic (%)” value (12 h, replicate 2) was 28% and 14%, the “Population Fragmented Nuclei (%)” value (12 h, replicate 2) was 3% and 4% and the “Population Healthy Nuclei (%)” value (12 h, replicate 2) was 77% and 86%. The “Population Hoechst High Intensity Objects (%)” value (12 h, replicate 2) was 6% and 4%, the “Population Membrane Permeable-Phenotype (%)” value (12 h, replicate 2) was 2% and 6% and the “Population Mitochondria Different-Phenotype (%)” value (12 h, replicate 2) was 72% and 25%. The “Population Mitotic Cells (%)” value (12 h, replicate 2) was 71% and 85%, the “Population Normal (%)” value (12 h, replicate 2) was 93% and 95% and the “Population Pyknosed Nuclei (%)” value (12 h, replicate 2) was 19% and 9%. The “Population Tubulin-Different-Phenotype (%)” value (12 h, replicate 2) was 87% and 37%, the “Total Cell Count” value (12 h, replicate 2) was 1031 and 1115 and the “Population Apoptotic (%)” value (24 h, replicate 1) was 49% and 19%. For the same compound, the “Population Fragmented Nuclei (%)” value (24 h, replicate 1) was 19% and 16%, the “Population Healthy Nuclei (%)” value (24 h, replicate 1) was 39% and 65% and the “Population Hoechst High Intensity Objects (%)” value (24 h, replicate 1) was 24% and 11%. The “Population Membrane Permeable-Phenotype (%)” value (24 h, replicate 1) was 11% and 6%, the “Population Mitotic Cells (%)” value (24 h, replicate 1) was 50% and 80% and the “Population Normal (%)” value (24 h, replicate 1) was 75% and 88%. The “Population Pyknosed Nuclei (%)” value (24 h, replicate 1) was 41% and 18%, the “Population Tubulin-Different-Phenotype (%)” value (24 h, replicate 1) was 76% and 32% and the “Total Cell Count” value (24 h, replicate 1) was 506 and 516. The “Population Fragmented Nuclei (%)” value (24 h, replicate 2) was 4% and 12%, the “Population Healthy Nuclei (%)” value (24 h, replicate 2) was 85% and 83% and the “Population Hoechst High Intensity Objects (%)” value (24 h, replicate 2) was 9% and 5%. For the same compound, the “Population Membrane Permeable-Phenotype (%)” value (24 h, replicate 2) was 3% and 4%, the “Population Mitotic Cells (%)” value (24 h, replicate 2) was 68% and 93% and the “Population Normal (%)” value (24 h, replicate 2) was 90% and 94%. For the same compound, the “Population Tubulin-Different-Phenotype (%)” value (24 h, replicate 2) was 77% and 27% and the “Total Cell Count” value (24 h, replicate 2) was 1011 and 1578.
